Compounds with a hit are over-represented: about 1.8% of the library has one in this group of screens.
Ecoli rRNA inh = inhibitors of bacterial rRNA selective over humanized ribosomes; GFP signal change (wild-type ribosome), % (test concentration not listed); E. coli WT GFP vs humanized-ribosome RFP mutants, fluorescence, 24 h; hits give low values; DMSO median 0, no signal -100; hit rate 1.6% among 350,000;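 active = significant combined selectivity score with lowered wild-type GFP, culture density cut under 30%, mutant RFP and density less affected; inactive = any of these conditions unmet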
MT1-MMP act inh = inhibitors of human MT1-MMP activation. P50281. HT1080 RFP-PRO-GFP cells, GFP/RFP ratio fluorescence, overnight; percent of plate control window, DMSO zero. GFP/RFP ratio change, % at 20 µM. hit rate 0.061% among 360,000;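 active = GFP/RFP ratio change of at least 30% with cell ATP level not reduced by more than half and red fluorescence within 50% of control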
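Assay system: HT1080 RFP-PRO-GFP cells. Benchmarks: DMSO vehicle wells and RFP-L50D-GFP reporter cell wells. Times: overnight cell settling, then overnight compound exposure, 37 °C, 5% CO2. Compound: 20 µM single dose, 1% DMSO. Read-out basis: GFP/RFP fluorescence ratio.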
Cneo AK release = Cryptococcus neoformans lysis via adenylate kinase release; C. neoformans lysis, adenylate kinase release luminescence, 4 h; normalised: neutral wells 0, clomiphene wells 100; lysis activity, % at 15 µM; hit rate 0.2% among 360,000; AID 651654;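 active = mean lysis activity across replicates of at least 80%, whatever share of replicates individually reach that level; inactive = mean lysis activity below 80%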
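Assay system: C. neoformans cells. Amount: yeast cell density of 5 × 10^6 cells/mL. Technique: AK luminescence. Buffer or medium: YPD. Times: static 4 h at 37 °C with compound, 1 h detection. Dosing: single-point compound dose. Read-out: lysis from increased AK signal.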
DAGLB inhibitor = diacylglycerol lipase beta (human) inhibition; Q8NCG7; HEK293T DAGLB membrane lysate, EnzChek fluorogenic substrate; inhibition, % at 5.17 µM; hit rate 0.059% among 340,000; AID 504411; in the data active = inhibition above about 34%
Target sequence (Q8NCG7 whole entry, looked up): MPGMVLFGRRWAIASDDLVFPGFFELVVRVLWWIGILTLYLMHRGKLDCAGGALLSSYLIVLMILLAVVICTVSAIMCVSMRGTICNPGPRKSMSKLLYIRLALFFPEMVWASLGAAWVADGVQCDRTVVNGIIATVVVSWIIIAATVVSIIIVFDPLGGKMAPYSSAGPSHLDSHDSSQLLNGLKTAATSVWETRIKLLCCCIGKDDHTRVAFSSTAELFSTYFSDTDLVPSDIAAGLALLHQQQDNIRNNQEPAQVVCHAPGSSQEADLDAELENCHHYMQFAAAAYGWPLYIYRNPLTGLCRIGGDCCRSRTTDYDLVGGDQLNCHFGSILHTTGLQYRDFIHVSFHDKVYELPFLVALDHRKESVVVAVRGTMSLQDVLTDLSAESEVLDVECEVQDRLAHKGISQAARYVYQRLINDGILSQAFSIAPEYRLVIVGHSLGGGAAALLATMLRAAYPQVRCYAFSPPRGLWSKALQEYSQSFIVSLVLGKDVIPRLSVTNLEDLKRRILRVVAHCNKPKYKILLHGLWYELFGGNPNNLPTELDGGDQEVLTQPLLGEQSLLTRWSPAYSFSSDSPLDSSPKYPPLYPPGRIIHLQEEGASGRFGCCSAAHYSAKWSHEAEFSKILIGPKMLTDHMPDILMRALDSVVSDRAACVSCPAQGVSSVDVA
iPSC survival up = increases survival of single human iPS cells; survival enhancement, % at 20 µM; AID 602274; hit rate 0.044% among 360,000; hiPSC single-cell survival, ATPlite luminescence; 100% = ROCK inhibitor wells, 0% = DMSO; in the data active = survival enhancement above about 18%;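 also: cells exposed to compounds for 16 hours before the ATP read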
SKN-1 inh = C. elegans SKN-1 inhibition; C. elegans VP596 Pgst-4::GFP/RFP ratio, acrylamide-induced, 24 h; inhibition, % at 21.8 µM; hit rate 0.49% among 360,000; AID 624304;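 active = interference check ratio from 0.5 to 1.5 plus GFP to RFP signal ratio inhibition reaching or exceeding a fixed threshold, cut at about 30% in these data, passing the limit was not always enough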
Hits are given with their value; i = inactive; nt = no result shown.

SMILES | Ecoli rRNA inh | MT1-MMP act inh | Cneo AK release | DAGLB inhibitor | iPSC survival up | SKN-1 inh
O=C(CSc1nc2ccc(Cl)cc2[nH]1)c1cccs1 | -25 | i | nt | i | i | i
C[C@H]1CN([C@@H](C)CO)C(=O)c2cc(NS(=O)(=O)c3cn(C)cn3)ccc2O[C@H]1CN(C)Cc1ccc(-c2ccccc2)cc1 | i | nt | i | nt | nt | nt
COc1cccc(-c2ccc3c(c2)[C@@H]2[C@@H](CCN2C(=O)C2CCCC2)[C@H](CO)N3)c1 | i | nt | nt | nt | nt | nt
NCCNC(=O)c1c(NC(=O)c2ccccc2)sc2c1CCCC2 | -22 | i | i | i | i | i
COc1cccc(S(=O)(=O)N[C@@H]2CC[C@H](CCNC(=O)Cc3ccncc3)O[C@H]2CO)c1 | i | nt | i | nt | nt | nt
COc1ccc2c3c(n(C)c2c1)[C@H](CO)N(CC1CC1)CC31CCN(C(=O)Nc2ccc(F)cc2F)CC1 | i | nt | nt | nt | nt | nt
Cc1ccc2[nH]c3c(Cl)ncnc3c2c1 | -29 | i | i | nt | i | i
C[C@@H]1CN([C@H](C)CO)C(=O)c2cc(N(C)C)ccc2O[C@H]1CN(C)C(=O)Nc1ccc(C(F)(F)F)cc1 | i | nt | i | nt | nt | nt
CC(C)NC(=O)N(C)C[C@H]1Oc2c(NC(=O)c3nc4ccccc4s3)cccc2C(=O)N([C@H](C)CO)C[C@@H]1C | i | nt | i | nt | nt | nt
CC(C)C(c1nnnn1Cc1ccco1)N1CCN(C2CCCC2)CC1 (stereo not drawn) | nt | i | i | i | i | 51.2
Cc1cccc(OCc2nnc(SCC(=O)Nc3ccc(C)c(C)c3)o2)c1 | i | i | i | i | i | i
CC(=O)N1[C@@H]2c3ccc(-c4cncnc4)c(=O)n3C[C@@H]2[C@@H](CO)[C@@H]1C(=O)NCc1ccccc1Cl | i | nt | i | nt | nt | nt
Cc1ccc2nc3ccc(N4CCCC4)nn3c(=O)c2c1 | nt | i | i | i | i | i
CCOC(=O)c1c(NC(=O)Nc2ccccc2)sc(C)c1C | nt | i | i | i | i | i
Cc1ccccc1-c1cnc2c(c1)C(=O)N([C@@H](C)CO)C[C@H](C)[C@H](CN(C)Cc1cncnc1)O2 | i | nt | nt | nt | nt | nt
CNC[C@@H]1OCCCC[C@@H](C)Oc2ccc(NC(=O)Nc3ccc4c(c3)OCO4)cc2C(=O)N([C@H](C)CO)C[C@@H]1C | i | nt | 89 | nt | nt | nt
COc1ccc(NS(=O)(=O)c2cccc(-c3nnc(-c4ccccc4)o3)c2)cc1 | nt | i | nt | i | i | 34
CCCC(C)C(=O)NCc1ccccc1OC (stereo not drawn) | nt | i | i | i | i | 41
O=S1(=O)CC(N2CCN(Cc3ccccc3F)CC2)CN1Cc1cn(Cc2cccc(Cl)c2)nn1 (stereo not drawn) | -24 | i | nt | nt | i | i
Cn1cnc(S(=O)(=O)N2CCCC(c3cc(C(=O)Nc4ccc(F)c(Cl)c4)no3)C2)c1 (stereo not drawn) | -25 | i | i | nt | i | i
COc1ccc(CNc2ccc3c(c2)ncn3-c2ccccc2OC)cc1 | nt | i | nt | i | i | i
C[C@@H]1CN([C@@H](C)CO)C(=O)c2cccc(NS(=O)(=O)c3ccc(Cl)cc3)c2O[C@H]1CN(C)Cc1ccncc1 | i | nt | i | nt | nt | nt
Cc1ccc(S(=O)(=O)Nc2c(C)cc([N+](=O)[O-])cc2C)cc1 | -22.2 | i | nt | i | i | i
O=[N+]([O-])c1ccc2nc(N3CCCC3)sc2c1 | i | i | i | i | i | 39
O=C(Cc1coc2cc(O)ccc12)N1CCN(S(=O)(=O)c2ccc(Br)cc2)CC1 | -19.9 | i | i | i | i | i
SMILES | Ecoli rRNA inh | MT1-MMP act inh | Cneo AK release | DAGLB inhibitor | iPSC survival up | SKN-1 inh
NC(=O)c1ccc(NC(=O)COC(=O)c2cc([N+](=O)[O-])ccc2N2CCOCC2)cc1 | i | i | nt | i | i | i
COc1ccccc1-c1cn(CC[C@H]2CC[C@H](NC(=O)C3CCCC3)[C@H](CO)O2)nn1 | i | nt | nt | nt | nt | nt
COc1ccc(CNc2ncnc3c2[nH]c2cc(OC)c(OC)cc23)cc1 | i | i | i | i | i | i
COc1cccc(Nc2nc(N)c([N+](=O)[O-])c(N3CCOCC3)n2)c1 | -29 | i | i | i | i | i
c1ccc2oc(SCc3nc4ccccc4s3)nc2c1 | nt | i | nt | i | i | 45
CCCC1CC(C(=O)NC(C(C)Cl)C2OC(SC)C(O)C(O)C2O)N(C)C1 (stereo not drawn) | -32.4 | i | i | i | i | i
C/C=C/c1ccc([C@H]2[C@@H](CO)N3CCCCN(C(=O)Nc4ccc(OC)cc4)C[C@H]23)cc1 | i | nt | i | nt | nt | nt
CC(NC(=O)CN1CCN(c2cccc(Cl)c2)CC1)c1ccccc1 (stereo not drawn) | -28 | i | i | i | i | i
CCc1ccccc1NC(=S)NCC1CCN(c2ccc(OC)cc2)C1 (stereo not drawn) | -18 | i | i | i | i | i
COc1ccc2nc(N3C(=O)C(O)=C(C(=O)c4ccco4)C3c3ccc(C)o3)sc2c1 (stereo not drawn) | i | i | nt | i | i | i
CNC[C@@H]1OCCCC[C@@H](C)Oc2ccc(NC(=O)NC(C)C)cc2C(=O)N([C@@H](C)CO)C[C@H]1C | i | nt | 88 | nt | nt | nt
Cc1cc(C(=O)CSc2nc3ccc(Cl)cc3[nH]2)c(C)n1C | nt | i | i | i | i | i
CC(=O)Nc1ccc(C=NNC(=O)c2ccc(NS(=O)(=O)c3cccs3)cc2)cc1 | i | i | i | i | i | i
COc1ccccc1-c1cn(CC[C@@H]2CC[C@H](NS(=O)(=O)c3ccccc3C)[C@H](CO)O2)nn1 | i | nt | i | nt | nt | nt
Cc1ccc(/C=C/C(=O)c2ccc(O)cc2)cc1 | -27 | i | nt | i | i | i
COc1ccc(O)c(/C=N/NC(=S)Nc2cccnc2)c1 | -28 | i | nt | i | i | i
CCOC(=O)C1=CCN(S(=O)(=O)c2ccc(C)cc2)C1c1ccccc1F (stereo not drawn) | i | i | i | nt | i | i
O=C1c2ccccc2C(=O)N1CCCc1c[nH]c2ccccc12 | nt | i | i | i | i | i
CC1CCC(C(C)C)C(OC(=O)C[n+]2cccc(C(N)=O)c2)C1 (stereo not drawn) | nt | i | i | i | i | 38
CCCCCCNC(=O)O[C@H]1Cn2c(=O)ccc(=O)n2[C@@H]2CN(S(=O)(=O)c3ccc(C)cc3)C[C@]12O | -26.2 | i | i | i | i | i
Cc1ccc(NC(=O)COc2ccc(Br)cc2CO)cc1S(=O)(=O)N1CCOCC1 | i | i | i | i | i | 41
O=C1Nc2ccccc2/C1=C/c1ccccc1F | -29.2 | i | i | i | i | i
COc1cc2c(cc1NC(=O)c1cccnc1)CCCC2 | nt | i | i | i | i | 38
CCC(=O)N1C[C@@H](C)[C@H](OC)CN(C)C(=O)c2cc(NC(=O)NC(C)C)ccc2OC[C@H]1C | i | nt | i | nt | nt | nt
CCc1c(O)nc(SCC(=O)Nc2nc3ccccc3s2)n(C2CCCCC2)c1=O | -17 | i | i | i | i | i
Cc1cccc(C)c1N(CC(=O)Nc1cccc(N(C)S(C)(=O)=O)c1)S(C)(=O)=O | nt | i | i | i | i | 37
O=C(OCc1ccc(Br)cc1)c1cc([N+](=O)[O-])ccc1N1CCOCC1 | i | i | i | i | i | i

Source: PubChem BioAssay
